# Assay results taken from article PMC10874764 (Chinese Herbal Medicines, 2023).
# Where two headings read alike, the source gives them in different places.
# Columns and labels:
# [1] = Stability of each chemical component in rat plasma; assay type: in vitro ADME
# Outline: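 Blank rat plasma was spiked at 10, 100 and 500 ng/mL and held at room temperature for 24 h, at 4 °C for 14 d, or frozen at −20 °C for 15 d. Six samples per level were assayed by HPLC-MS/MS against 1,8-dihydroxyanthraquinone internal standard. Calibration ran 5–1 000 ng/mL, with analyte/IS ratio fitted by 1/x-weighted least squares.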
# [2] = assay type: in vivo, SD rats; conditions: male, SD, rat, plasma, po, 1.5 mL/200 g
# [3] = Pharmacokinetics of five components in control; assay type: in vivo, SD rats; conditions: for AUC / AUC(0-t) / Cmax / MRT last / half-life / Tmax: male, SD, rat, plasma, po, 1.5 mL/200 g, n = 6; for AUC: AUC(0−i); for MRT last: MRT0−t
# Outline: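 Male SD rats (8-week-old, 200–220 g), four groups (n = 6). Acute liver injury induced by intraperitoneal 50% CCl4 in olive oil at 3 mL/kg; controls received olive oil; fasted with water. After 12 h, single intragastric decoction at 1.5 mL/200 g. Tail-vein blood taken at 0–12 h into heparin. HPLC-MS/MS with internal standard; compartment-model fit for AUC, Cmax, Tmax, T1/2 and MRT.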
# [4] = 10 ng/mL, room temperature for 24 h
# [5] = 100 ng/mL, room temperature for 24 h
# [6] = 100 ng/mL, −20 °C free for 15 d
# [7] = 500 ng/mL, room temperature for 24 h
# [8] = 500 ng/mL, −20 °C free for 15 d
# [9] = RhRR of control group, single oral 1.5 mL/200 g RhRR decoction
# [10] = RhRR-EuS of control group, single oral 1.5 mL/200 g RhRR-EuS decoction
# [11] = T1/2, RhRR-EuS of control group, single oral 1.5 mL/200 g RhRR-EuS decoction
Compound,"Stability S [1, 4] [%]","Stability S ([1]; 10 ng/mL, −4 °C for 14 d) [%]","Stability S ([1]; 10 ng/mL, −20 °C free for 15 d) [%]","Stability S [1, 5] [%]","Stability S ([1]; 100 ng/mL, −4 °C for 14 d) [%]","Stability S [1, 6] [%]","Stability S [1, 7] [%]","Stability S ([1]; 500 ng/mL, −4 °C for 14 d) [%]","Stability S [1, 8] [%]",Tmax [2] [h],"AUC [3, 9] [ng·h/mL]","AUC [3, 10] [ng·h/mL]","AUC(0-t) [3, 9] [ng·h/mL]","AUC(0-t) [3, 10] [ng·h/mL]","Cmax [3, 9] [ng/mL]","Cmax [3, 10] [ng/mL]","MRT last [3, 9] [h]","MRT last [3, 10] [h]","half-life [3, 11] [h]","Tmax [3, 9] [h]",also measured
"O=C1c2cccc(O)c2C(=O)c2c(O)cc(CO)cc21 [Ae, Aloe emodin]",99.60,107,88.6,88.50,112,84.3,98.50,98.30,85.6,2,738,489,474,443,101,124,11.9,5.78,3.04,2,"Tmax [3, 10]: 0.5 h"
"Cc1cc(O)c2c(c1)C(=O)c1cc(O)cc(O)c1C2=O [Em, Emodin]",104.60,105,98.50,110.40,108,108.40,99.60,89.90,106,–,94.1,154,67.7,68.3,11.2,16.4,9.3,18.3,11.4,0.5,–
"Cc1cc(O)c2c(c1)C(=O)c1cccc(O)c1C2=O [Ch, Chrysophanol]",114,99.70,105.40,105,103,102.30,90.40,96.30,99.50,0.5,712,763,662,739,164,170,5.33,5.64,1.31,1,"half-life ([3]; T1/2, RhRR of control group, single oral 1.5 mL/200 g RhRR decoction): 3.64 h"

# Now from value to compound, other results behind:
"Stability S [1, 4] [%]","Stability S ([1]; 10 ng/mL, −4 °C for 14 d) [%]","Stability S ([1]; 10 ng/mL, −20 °C free for 15 d) [%]","Stability S [1, 5] [%]","Stability S ([1]; 100 ng/mL, −4 °C for 14 d) [%]","Stability S [1, 6] [%]","Stability S [1, 7] [%]","Stability S ([1]; 500 ng/mL, −4 °C for 14 d) [%]","Stability S [1, 8] [%]",Tmax [2] [h],"AUC [3, 9] [ng·h/mL]","AUC [3, 10] [ng·h/mL]","AUC(0-t) [3, 9] [ng·h/mL]","AUC(0-t) [3, 10] [ng·h/mL]","Cmax [3, 9] [ng/mL]","Cmax [3, 10] [ng/mL]","MRT last [3, 9] [h]","MRT last [3, 10] [h]","half-life [3, 11] [h]","Tmax [3, 9] [h]",Compound,also measured
103,99.50,105,105,102,100.6,90.50,96.70,95.3,0.25,414,243,136,136,54.4,58.6,37.3,14.7,10.9,–,"COc1cc(O)c2c(c1)C(=O)c1cc(C)cc(O)c1C2=O [Ph, Physcion]","Tmax [3, 10]: 0.25 h"
106.20,95.90,109.40,112.30,94.60,95.30,89.40,85.40,100.40,8,1670,1720,1440,1600,434,455,6.31,5.44,1.84,–,"O=C(O)c1cc(O)c2c(c1)C(=O)c1cccc(O)c1C2=O [Rh, Rhein]","Bioavailability among the five components ([3]; all groups (control and model rats, oral RhRR or RhRR-EuS decoction)): highest"
